Bioassay records from PubChem BioAssay.
MOR-DOR ag: agonists of human mu-delta opioid receptor heterodimerization; activation, % at 9.3 µM; actives 0.3% (n = 340,000); cells, OPRM1-OPRD1 heterodimerization, luminescence; in the data active = activation above about 18%;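 note: 0% = vehicle-treated cells and 100% = reference agonist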
Target sequence (P35372 whole entry, looked up): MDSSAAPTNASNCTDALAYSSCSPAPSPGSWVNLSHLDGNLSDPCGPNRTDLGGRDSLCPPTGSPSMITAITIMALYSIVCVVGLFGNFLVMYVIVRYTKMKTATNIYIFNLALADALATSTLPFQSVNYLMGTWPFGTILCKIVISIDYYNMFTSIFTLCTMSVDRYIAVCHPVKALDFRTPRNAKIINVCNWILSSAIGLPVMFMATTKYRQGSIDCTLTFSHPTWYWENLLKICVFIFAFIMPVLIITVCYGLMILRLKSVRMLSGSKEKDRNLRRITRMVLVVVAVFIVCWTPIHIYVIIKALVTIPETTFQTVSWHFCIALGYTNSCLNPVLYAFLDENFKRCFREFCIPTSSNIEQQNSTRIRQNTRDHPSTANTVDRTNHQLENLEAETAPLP
Target sequence (P41143 whole entry, looked up): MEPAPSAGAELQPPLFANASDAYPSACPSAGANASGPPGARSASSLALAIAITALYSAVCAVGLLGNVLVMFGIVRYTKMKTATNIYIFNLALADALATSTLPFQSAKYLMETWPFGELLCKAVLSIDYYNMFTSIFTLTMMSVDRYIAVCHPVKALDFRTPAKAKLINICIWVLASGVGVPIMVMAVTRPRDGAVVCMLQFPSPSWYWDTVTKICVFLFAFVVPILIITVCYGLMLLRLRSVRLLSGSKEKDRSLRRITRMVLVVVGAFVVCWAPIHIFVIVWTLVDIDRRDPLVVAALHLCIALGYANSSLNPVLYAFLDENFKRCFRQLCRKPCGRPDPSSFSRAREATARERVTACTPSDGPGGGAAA
OPRM1-OPRD1 inv: mu-delta opioid heterodimer inverse agonism; cell-based MOR-DOR heterodimer luminescence; inhibition, % at 9.3 µM; actives 0.21% (n = 340,000); AID 504357; in the data active = inhibition above about 22%, passing the limit was not always enough;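 note: 0% = cells with DMSO and 100% = wells without cells with DMSO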
HTR5A inv ctr: counter-screen for OPRM1-OPRD1 inverse agonists: human HTR5A inverse agonism | P47898 | HTR5A cell line, luminescence | inhibition, % at 9.3 µM | actives 0.083% (n = 340,000) | AID 504634; in the data active = inhibition mostly above about 23%, no sharp cut-off; inactive = mostly below about 18%;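 note: 0% = cells with DMSO and 100% = no-cell wells with DMSO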
Arr AP2 block: blocks beta-arrestin peptide binding to AP2 adaptin; actives 0.31% (n = 340,000); FITC-arrestin peptide / GST-AP2 beads, flow cytometry; AP2 beta2 appendage carries R879A mutation; inhibition, % at 10 µM;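 active = inhibition above a set limit, near 3 SD of compounds lacking own fluorescence, cut at about 54% in these data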;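 note: plate controls were DMSO wells for no effect and 5 µM unlabelled arrestin peptide for full effect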
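system = GST-tagged AP2 beta2-adaptin appendage (R879A) on 4 µm glutathione beads | reagent = FITC-labelled arrestin peptide probe, 50 nM final | schedule = compound with beads 12 min RT, then probe 1 h RT | signal = HyperCyt-sampled flow cytometry, FL1 channel, ex 488/em 535 nm | read-out = percent response from loss of bead-bound FITC fluorescence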
DAGLB inhibitor: blocks human DAGLB lipase activity; Q8NCG7; HEK293T DAGLB membrane lysate, EnzChek fluorogenic substrate; inhibition, % at 5.17 µM; actives 0.059% (n = 340,000); in the data active = inhibition above about 34%;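 note: 0% = enzyme with vehicle and 100% = wells lacking enzyme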
HTR5A ag ctr: activates human HTR5A in OPRM1-OPRD1 agonist counter-screen; HTR5A agonist assay, luminescence, cell-based; activation, % at 9.3 µM; actives 0.61% (n = 340,000); AID 504692; in the data active = activation mostly above about 9.5%, no sharp cut-off; inactive = mostly below about 7.6%;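 note: 0% = cells with vehicle only and 100% = reference agonist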
DAGLB inh conf: DAGLB (human) inhibition, confirmation screen | shares compounds with DAGLB inhibitor | actives 73% (n = 190) | HEK293T DAGLB membrane lysate, EnzChek fluorogenic substrate | inhibition, % at 5.17 µM | AID 504445;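 active = mean inhibition over triplicate wells above a set limit taken from the primary lipase screen, cut at about 34% in these data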;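 note: 0% = DAGLB with DMSO and 100% = wells lacking DAGLB enzyme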
Numbers without * were called inactive; x = no result shown. Most compounds without a hit are left out; they make up all but 1.4% or so of the library.

SMILES	MOR-DOR ag	OPRM1-OPRD1 inv	HTR5A inv ctr	Arr AP2 block	DAGLB inhibitor	HTR5A ag ctr	DAGLB inh conf
CCCCn1c(N)c(N(C(=O)CSc2nncn2-c2ccccc2)C2CCCC2)c(=O)[nH]c1=O	-1	5	9	-11	0	-4	x
COc1ccc(C2/C=C\CN(C(=O)c3ccc(C)cc3)[C@H](Cc3ccccc3)C(=O)N2Cc2ccc(F)cc2)cc1 (stereo partly specified)	4	-25	5	10	40*	4	39*
O=C(O)c1ccccc1NS(=O)(=O)c1ccc(N/N=C/c2cccc(O)c2O)c([N+](=O)[O-])c1	-3	11	12	10	42*	1	53*
CCOC(=O)Nc1ccc2c(c1)C(=NNC(=S)NC)c1ccccc1-2	x	x	x	x	-5	x	x
Cn1nc(SCc2ccccc2)c(=O)[nH]c1=O	x	x	x	x	-7	x	x
CN(C)c1ccc(N=Nc2ccc(S(=O)(=O)O)cc2)c2ccccc12	-3	24	17	16	48*	-4	52*
CCOc1ccc(S(=O)(=O)N2CN3CCN(C3)C2)cc1	-2	9	-14	-7	1	2	x
CCCOc1ccc(C(=O)NNC(=S)NC(=O)c2cc(-c3ccc(Cl)cc3)nc3ccccc23)cc1	-11	61*	75*	-5	39*	-22	90*
Cc1cc(N=Nc2ccccc2)c(NCC(O)C(O)C(O)CO)cc1C (stereo unspecified)	-4	22	-4	-5	45*	-3	43*
COc1ccc(/C(N)=N/OC(=O)c2cccc([N+](=O)[O-])c2C)cc1OC	4	-20	-18	4	-4	7	x
C/C(=N\Nc1ccc(S(N)(=O)=O)cc1[N+](=O)[O-])c1ccc2c(c1)OCO2	4	-20	5	-3	37*	-2	42*
O=C(Nc1ccccc1C(=O)O)c1ccc(Br)o1	-1	4	11	14	3	9	x
O=C1c2ccccc2C(=O)c2c(O)c(O)cc(O)c21	4	-21	13	13	37*	-4	28
COc1ccc(S(=O)(=O)N2CCOCC2)cc1N=Nc1sc(N)nc1-c1ccccc1	-4	22	16	23	56*	0	92*
CC(C)C(=O)NC(c1cccs1)c1cc([N+](=O)[O-])c2cccnc2c1O (stereo unspecified)	2	-12	-26	21	36*	2	20
COC(=O)c1cc2c(-c3ccccc3)cc3ccccn3c-2c1C(=O)OC	-1	8	-12	3	37*	-6	30
CN(C)c1ccc(N=Nc2ccc(S(N)(=O)=O)cc2)cc1	-1	5	26	6	39*	-11	39*
COCOCCn1cc(CN2CCS(=O)(=O)N(Cc3ccc(-c4cccc(CO)c4)cc3)C(C)C2=O)nn1 (stereo unspecified)	x	x	x	x	2	x	x
COc1ccc(OC)c(NC(=O)CSc2nnc(CNC(=O)c3ccccc3F)o2)c1	-3	15	-5	9	36*	2	-6
CSc1ncnc2c1ncn2CCCNCc1ccccn1	x	x	x	x	4	x	x
CC(=O)Nc1ccc(C=NNc2ccc(S(=O)(=O)Nc3ccccc3C(=O)O)cc2[N+](=O)[O-])cc1	-1	5	20	-5	37*	-5	56*
C/C=C/c1ccc(OCC(=O)OCC2=C(C(=O)OCC)C(C)NC(=O)N2)c(OC)c1 (stereo unspecified)	0	0	-4	8	2	4	x
Cc1ccc(C(=O)OCc2nnc(-c3ccccc3)o2)s1	0	3	-2	4	-11	1	x
CCCCCCCCCCC[C@@H](C[C@@H]1OC(=O)[C@H]1CCCCCC)OC(=O)[C@H](CC(C)C)NC=O	-1	6	-7	8	49*	-3	86*
Cc1ccc(C)c(C(=O)c2ccccc2NC(=O)c2ccccn2)c1	3	-15	-8	3	-25	2	x
SMILES	MOR-DOR ag	OPRM1-OPRD1 inv	HTR5A inv ctr	Arr AP2 block	DAGLB inhibitor	HTR5A ag ctr	DAGLB inh conf
O=C1c2ccccc2C(=O)c2c1ccc(C(=O)N1CCCCC1)c2NCCO	1	-7	-9	-3	1	3	x
Cc1coc2c1C(=O)C(=O)c1c-2ccc2c1CCCC2(C)C	10	-50	15	6	53*	8	58*
CCCCN(C(=O)CC1CCCC1)c1c(N)n(Cc2ccccc2)c(=O)[nH]c1=O	x	x	x	x	2	x	x
Cc1ccc(C2=C(O)C(=O)C(c3ccc(C)cc3)=C(O)C2=O)cc1	-2	9	4	1	60*	-1	25
CCOC(CN=c1nc(N(C)C)ss1)OCC	-9	39	20	-9	1	-5	x
COc1ccc(C(=O)NNC2=Nc3cccc4cccc2c34)cc1	9	-40	-11	15	2	4	x
CCC(=O)N1CCc2cc(S(=O)(=O)NCCC(=O)NCc3ccccc3Cl)ccc21	-2	11	23	0	1	-3	x
O=C(/C=C/c1ccccc1[N+](=O)[O-])Nc1cc(S(=O)(=O)N2CCOCC2)ccc1N1CCOCC1	0	0	-34	20	3	12	x
COc1ccc(C=NNc2nc3ccccc3s2)cc1	2	-10	0	-2	1	0	x
CNC(=S)N(CCc1cccc(C)c1)Cc1cc2cc(OC)c(OC)cc2[nH]c1=O	-1	6	1	-12	3	0	x
COc1ccc(C2=CCCCCC2)cc1OC	x	x	x	x	-5	x	x
O=[N+]([O-])c1ccc(N2CCN(c3ccc(F)cc3)CC2)cc1	-6	27	-2	0	55*	1	99*
CN(C)c1ccc(/C=C/c2ccc3c4ccccc4ccc3[n+]2-c2ccccc2)cc1	16	-77	16	39	35*	-6	61*
CCCNC(=O)CSc1nnc(NC(=O)C2CC(=O)N(c3ccccc3OC)C2)s1 (stereo unspecified)	x	x	x	x	-7	x	x
O=C(c1ccco1)N1C(=O)c2cccc3cccc1c23	1	-5	-21	-7	-6	3	x
COc1cc(N=Nc2ccc(Br)cc2)cc(C=O)c1O	x	x	x	x	38*	x	28
O=C1CSC(=S)N1Nc1ccccc1	1	-6	0	-22	-3	0	x
O=c1cc(-c2ccccc2Cl)oc2c(NS(=O)(=O)c3cc(Cl)cc(Cl)c3O)ccc(O)c12	2	-11	-19	35	41*	8	38*
O=C(CNS(=O)(=O)c1ccccc1)OCc1cccc([N+](=O)[O-])c1	1	-6	21	2	1	-1	x
